DNMT1 block: human DNMT1 methyltransferase inhibitors, primary screen, biochemical, molecular beacon, fluorescence, HinP1I cleavage, uHTS. inhibition (reported as % activation of signal), % at 10 µM. hit rate 0.83% among 360,000. AID 588458, 2011; in the data active = inhibition above about 50%
Scp-1 inhibitor: Scp-1 phosphatase inhibitors, primary screen, biochemical, colorimetric, uHTS; Carboxy-terminal domain RNA polymerase II polypeptide A small phosphatase 1 (Homo …; Recombinant Scp1, phosphopeptide, malachite green phosphate absorbance; inhibition, % at 20 µM; hit rate 0.88% among 340,000;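 active = inhibition above about 50% at 20 µM, limit read from the data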;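 also: plate controls were DMSO wells with enzyme for no effect and wells lacking enzyme for full effect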
Target sequence (Q9GZU7 76-261 limits assumed): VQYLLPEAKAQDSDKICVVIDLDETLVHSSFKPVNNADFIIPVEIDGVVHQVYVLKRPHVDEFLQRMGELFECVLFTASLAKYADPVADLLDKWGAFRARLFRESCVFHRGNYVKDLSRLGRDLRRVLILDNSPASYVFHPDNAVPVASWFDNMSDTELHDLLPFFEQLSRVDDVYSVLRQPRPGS
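System: SCP-1 catalytic domain; Reagent: Phospho 17-mer peptide substrate; Doses: one concentration, 20 µM, with 1.0% DMSO; Incubation: 45 min room-temperature reaction, 5 min colour, 30 min stabiliser; Signal: Phosphate-binding colour reagent, absorbance read at 630 nm.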
LMPTP block: LMPTP phosphatase inhibitors, primary screen, biochemical, fluorescence intensity, uHTS | Low molecular weight phosphotyrosine protein phosphatase (Homo sapiens), P24666 | recombinant LMPTP-A, OMFP fluorogenic substrate | inhibition, % at 20 µM | hit rate 0.22% among 360,000 | AID 651560, 2012;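 active = compounds that cut the enzyme signal by at least half of the control window in the single-dose screen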;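 also: plate controls were DMSO wells with enzyme plus substrate for no effect and substrate without enzyme for full effect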
Target sequence (P24666 whole entry, looked up): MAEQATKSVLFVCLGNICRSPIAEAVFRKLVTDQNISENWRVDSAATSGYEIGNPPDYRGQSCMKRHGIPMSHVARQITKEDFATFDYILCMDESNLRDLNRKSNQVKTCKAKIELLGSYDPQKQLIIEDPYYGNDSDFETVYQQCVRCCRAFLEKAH
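material = LMPTP-A | quantity = 0.625 nM enzyme | reagent = OMFP substrate, 400 µM final | buffer or medium = Bis-Tris pH 6.0, DTT, detergent | detection = endpoint fluorescence intensity from OMFP dephosphorylation | dosing = single 20 µM dose | read-out basis = % inhibition relative to no-enzyme and uninhibited control wells | control set = no-enzyme and uninhibited controls | timing = 50 min at room temperature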
STEP inh: STEP phosphatase inhibitors, primary screen, biochemical, fluorescence intensity, uHTS. hit rate 0.25% among 360,000. AID 588621, 2011. Tyrosine-protein phosphatase non-receptor type 5 (Homo sapiens), P54829. recombinant STEP, OMFP fluorogenic substrate. inhibition, % at 20 µM;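 active = inhibition at 20 µM, scaled per plate between control wells, above about 37%, limit read from the data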;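 also: 0% = DMSO with enzyme and substrate and 100% = substrate only without enzyme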
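System: isolated STEP enzyme; schedule: 20 min enzyme reaction at room temperature, protected from light; medium: Bis-Tris buffer pH 6.0, 2.5 mM DTT, 0.005% Tween 20; signal: fluorescence, 480/540 nm; dosing: single compound dose of 20 µM, 1% DMSO final; also added: OMFP substrate, 25 µM final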
GRK2 inh: compounds blocking aptamer binding on GRK2 – biochemical, human GRK2, bead flow cytometry, HTS, primary screen; FAM-aptamer displacement from GRK2; AID 488847, 2010; Beta-adrenergic receptor kinase 1 (Homo sapiens), P25098; inhibition of aptamer binding, % at 10 µM; hit rate 0.59% among 330,000;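 active = inhibition of aptamer binding above 40%, roughly 3 SD of noise, on plates passing a quality check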;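 also: median bead fluorescence of bound FAM aptamer so fluorescent compounds give negative values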
SUMO1 PPI mod: modulators of SUMO1 protein-protein interactions, primary screen, biochemical, uHTS. Small ubiquitin-related modifier 1 (Homo sapiens), P63165. SUMO1 binding to a labelled peptide, TR-FRET, 1 h. inhibition, % at 20 µM. hit rate 0.33% among 360,000. AID 602429, 2012; in the data active = inhibition above about 37%
Target sequence (P63165 whole entry, looked up): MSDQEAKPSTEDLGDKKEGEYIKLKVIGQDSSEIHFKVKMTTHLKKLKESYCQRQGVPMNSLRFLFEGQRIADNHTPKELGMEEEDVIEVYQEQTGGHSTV
GRK2 CP1: GRK2 aptamer-displacing inhibitors, retest, confirmation, biochemical, cherry pick 1, bead flow cytometry; shares compounds with GRK2 inh; bead-bound GRK2, FAM-aptamer displacement; aptamer displacement, % at 10 µM; hit rate 4% among 2,000;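 active = aptamer displacement above 40%, near three times the noise of non-fluorescent compounds, on plates passing quality checks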;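 also: negative values mostly reflect intrinsic compound fluorescence rather than true enhancement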
Aptamer quench SP: aptamer fluorescence quenching in GRK2 counter-screen. shares compounds with GRK2 inh. Carboxyfluorescein RNA aptamer on beads, flow cytometry quenching; hits give low values. 2,000 tested, under 10 active. fluorescence response (% of DMSO), % at 10 µM. AID 504580;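 active = compounds that quench the bead-bound fluorescent RNA probe, cutting fluorescence to under half of the solvent control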;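 also: counterscreen run without GRK2 so only probe quenching by compound is measured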
GRK2 confirm 2: GRK2 aptamer-displacing inhibitors, hit retest, confirmation, biochemical, cherry pick 2, bead flow cytometry. shares compounds with GRK2 inh. bead-bound GRK2, FAM-aptamer displacement. inhibition of aptamer binding, % at 10 µM. 360 tested, under 10 active;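 active = inhibition of aptamer binding above 40%, about triple the noise seen with nonglowing compounds, on plates passing quality control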;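 also: negative values mostly come from compounds that fluoresce themselves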
FAM quench CP2: quenches fluorescent RNA aptamer, GRK2 hit artifact. shares compounds with GRK2 inh. carboxyfluorescein RNA aptamer beads, flow cytometry quenching; hits give low values. fluorescence response vs DMSO, % at 10 µM. 360 tested, under 10 active. AID 588494;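 active = response vs DMSO under 50%, meaning signal dropped by over half, treated as fluorescence quencher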;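 also: labelled aptamer on streptavidin beads without GRK2 as a quench counter-screen; 100% = bead fluorescence of DMSO wells and lower means quenching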
Numbers without * were called inactive; / = no result shown. The list is not random: actives were taken first. Their share in the collection is about 2.1%.

SMILES | DNMT1 block | Scp-1 inhibitor | LMPTP block | STEP inh | GRK2 inh | SUMO1 PPI mod | GRK2 CP1 | Aptamer quench SP | others
Cn1ccnc1C(O)c1cccc(OCc2ccccc2)c1 (stereo not given) | 0 | -8 | 4 | 1 | 0 | 1 | / | /
COC(=O)c1scc(C)c1NS(=O)(=O)c1ccc(NC(C)=O)cc1 | 0 | -11 | 0 | 0 | 2 | -2 | / | /
C[C@H]1CCC2[C@](C)(CO)[C@@H](O)CC[C@]2(C)[C@@]12CCC(CO)(CCO)O2 (stereo not given in full) | -1 | -6 | -1 | 0 | 44* | 1 | / | / | GRK2 confirm 2=14;FAM quench CP2=102
COC(=O)C1=C(C)NC(C)=C(C(=O)OC)C1C(=O)OCC(=O)Nc1ccc(C(C)=O)cc1 | -2 | 1 | 0 | -1 | 75* | 1 | 25 | 93
CCCn1cnc2c(=O)oc3ccccc3c21 | -2 | -5 | -1 | -3 | 5 | -1 | / | /
O=C(Cn1cccn1)N1CCCC(N2CCN(c3ccccc3F)CC2)C1 (stereo not given) | 1 | -4 | 0 | 0 | 35 | 1 | / | /
COC(=O)c1ccc(NC(=O)c2cn(-c3cccc(C)n3)cn2)cc1 | -21 | -2 | -3 | -8 | / | 4 | / | /
CC(C)NC(=O)NC(=O)CSc1nnc(COc2ccccc2Cl)o1 | 2 | -7 | -1 | -2 | 71* | 0 | -3 | 103
CC(C)Nc1nc(Nc2ccc(C#N)cc2)c2sccc2n1 | 0 | / | 44 | 0 | / | 8 | / | /
O=C(Nc1ccc2c(c1)OCO2)Nc1ccc(Cl)cc1Cl | -5 | -9 | -1 | 5 | 92* | -1 | -5 | 94
CN(C)C(CNC(=O)C1CCCN(C(=O)c2ccc(Cl)cc2)C1)c1ccco1 (stereo not given) | -3 | 0 | -2 | 0 | 68* | 0 | -5 | 95
CCn1cc(C(=O)NCc2ccccc2)c(=O)c2cc(F)c(N3CCN(C(=O)c4ccco4)CC3)cc21 | -9 | 4 | 6 | 2 | 0 | 13 | / | /
COCCNC(=O)c1ccc(Cl)c(S(=O)(=O)Nc2cccc(C)c2C)c1 | -2 | -13 | 0 | -1 | 65* | -4 | / | / | GRK2 confirm 2=22;FAM quench CP2=99
Clc1cccc(-c2cccc3nccn23)c1 | 0 | / | 0 | 2 | / | -10 | / | /
Cc1cc(C)c(OCC(=O)N2CCN(c3ncc(C(F)(F)F)cc3Cl)CC2)c(C)c1 | 3 | -5 | 6 | 4 | 80* | 0 | / | / | GRK2 confirm 2=19;FAM quench CP2=100
O=C(OCCOc1ccccc1)c1n[nH]c2ccccc12 | 0 | -10 | 2 | 4 | 78* | 1 | 4 | 97
Cc1ccc(S(=O)(=O)N2CCCC(C(=O)N3CCN(c4ccccc4)CC3)C2)cc1 (stereo not given) | 0 | -3 | 0 | 2 | 0 | 8 | / | /
COc1ccc(CN([C@H](C)CO)S(=O)(=O)N(Cc2ccccc2)[C@H](CO)C(C)C)cc1 | 1 | -8 | 2 | -4 | 46* | 4 | -3 | 96
Cc1ccc2c(C)c(C(=O)N3CCN(c4ncccn4)CC3)oc2c1C | 1 | 19 | 0 | 2 | / | -2 | / | /
CC(C)(C)c1ccc(C(=O)NN2C(=O)CSC2=S)cc1 | -1 | -16 | -2 | 0 | 55* | 1 | -4 | 98
C[C@H](CO)N1C[C@H](C)[C@@H](CN(C)Cc2ccc3c(c2)OCO3)Oc2cc(Br)ccc2S1(=O)=O | -5 | / | -1 | 0 | / | 3 | / | /
CCOC(=O)N1CCN(C(=O)C(=O)c2cn(CC(=O)N3CCCCCC3)c3ccccc23)CC1 | -1 | -2 | -1 | 0 | 29 | -5 | / | /
COC(=O)c1cccc2c1NC(=O)C2=O | -19 | -1 | -2 | 1 | 71* | 0 | 1 | 103
CN(C)c1ccc(/C=C2\C(=N)N3C(=NC2=O)Sc2cc(S(C)(=O)=O)ccc23)cc1 | / | / | / | / | 0 | / | / | /
CCN(CC)C(=O)Cn1cc(C(=O)C(=O)N2CCc3ccccc32)c2ccccc21 | 1 | -9 | 0 | -1 | 40 | 4 | -1 | 100
SMILES | DNMT1 block | Scp-1 inhibitor | LMPTP block | STEP inh | GRK2 inh | SUMO1 PPI mod | GRK2 CP1 | Aptamer quench SP | others
CCCCn1c(SCC(=O)NCc2ccco2)nc2c(sc3ccccc32)c1=O | 36 | 0 | 1 | 2 | 1 | -2 | / | /
Oc1ccc(C[C@H]2CNCCN2CCc2cc(C(F)(F)F)cc(C(F)(F)F)c2)cc1 | 0 | 2 | -3 | 1 | 44* | -11 | / | / | GRK2 confirm 2=15;FAM quench CP2=101
O=CN1CCN(S(=O)(=O)c2ccc(S(=O)(=O)NC3CCCCC3)cc2)CC1 | 3 | -4 | 0 | 1 | 0 | 3 | / | /
Cc1ccc(N2CC(C(=O)Nc3cccc(C(=O)NC4CC4)c3)CC2=O)cc1 (stereo not given) | 23 | 19 | -1 | 0 | 6 | 5 | 6 | 98
CCCCNC(=O)Oc1ccc(C(=O)N2c3ccccc3NC(=O)C2C)cc1 (stereo not given) | 0 | -1 | -2 | -3 | 1 | 6 | / | /
CCC1Oc2ccccc2N(CC(=O)NCCCN2CCCCC2C)C1=O (stereo not given) | 1 | -7 | -2 | -1 | 61* | -2 | -9 | 111
O=C(N/N=C\c1cc([N+](=O)[O-])ccc1N1CCOCC1)c1ccccn1 | 1 | -7 | -1 | -1 | 89* | -23 | 10 | 101
COc1ccc(-c2noc(N3CCC(C(=O)Nc4ccccc4Cl)CC3)n2)cc1 | -4 | -9 | -1 | -4 | 0 | 2 | / | /
Oc1ccc(-c2nccc(-c3ccc(Br)cc3)n2)cc1 | -3 | -1 | 4 | -1 | 6 | 5 | -5 | 100
COc1ccc2nc(NCCO)[nH]c2c1 | -1 | -5 | -2 | -3 | 0 | 4 | / | /

Compound activity (PubChem BioAssay)
